Assay outcomes: PubChem BioAssay, several laboratories
ALR inh: inhibitors of human ALR sulfhydryl oxidase, primary screen, biochemical, H2O2 detection, HRP-luminol luminescence, single point; 290,000 compounds, 3.8% hits; inhibition, % (test concentration not listed); purified ALR, DTT oxidation; FAD-linked sulfhydryl oxidase ALR (Homo sapiens), P55789;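 active means mean replicate inhibition above about 79%, with every replicate also reaching it, limit read from the data; inconclusive means only one of the two criteria met; inactive means mean below limit and not every replicate reaching it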
Target sequence (P55789 whole entry, looked up): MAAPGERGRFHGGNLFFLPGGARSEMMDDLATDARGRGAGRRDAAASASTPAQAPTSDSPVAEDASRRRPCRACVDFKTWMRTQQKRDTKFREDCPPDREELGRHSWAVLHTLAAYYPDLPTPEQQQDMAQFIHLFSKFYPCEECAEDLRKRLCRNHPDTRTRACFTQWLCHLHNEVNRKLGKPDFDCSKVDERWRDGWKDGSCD
T cell HTS: modulators of CD8 T cell-vesicle binding, primary screen, mouse 2C CD8+ T cells, flow cytometry; 2C CD8+ T cell-vesicle binding; hits give low values; response (vesicle binding), % at 7 µM; 330,000 compounds, 0.068% hits; AID 2052, 2009;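 active means response, share of CD8 T cells binding vesicles, and their 90th percentile fluorescence all below set limits, cut at about 80% in these data, passing the limit was not always enough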;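 further: values below 100% mean blocked vesicle binding to the CD8+ T cells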
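Assay system: 2C TCR transgenic mouse naive CD8+ T cells, MACS-purified | Read-out: CD8+ gate FL2 mean fluorescence as % of same-row positive control | Signal: High-throughput flow cytometry with anti-B7-1 and anti-CD8 staining | Timing: Binding step 1.5 h, 37 °C, antibody labelling 20 min, ice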
N-glyco inh: increase of ERlucT glycosylation luciferase signal, primary screen, N-linked glycosylation inhibitor project, D54 ERlucT cells, luminescence, set 2; D54 ERlucT glycosylation luciferase reporter, 24 h; percent of 100 nM tunicamycin response; reporter increase, % at 12.5 µM; 360,000 compounds, 0.23% hits;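 active means mean luciferase reporter signal, scaled so untreated is 0 and the glycosylation-blocking control 100, at or above a set limit in every replicate; inconclusive means mean reaches the limit but not every replicate does; inactive means mean below the limit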;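 further: luciferase carries N-glycosylation sites so blocking glycosylation raises the light; 0% = median of neutral control wells and 100% = median of 100 nM tunicamycin wells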
* marks the source's active call; other numbers are inactive results; i = inactive; ? = inconclusive; / = no result shown. Shown is part of a subset that was picked to be rich in hits.

SMILES | ALR inh | T cell HTS | N-glyco inh
Cc1ccc(N2CCC(N3CCN(C4CCCCC4)C(CCO)C3)CC2)cc1 (stereo not given) | 99* | 226 | 1
OC[C@@H]1CN(Cc2ccc(-c3ccccc3)cc2)C[C@H](n2cnc3c(NCc4ccco4)ncnc32)O1 | / | / | -2
CN(C)S(=O)(=O)c1ccc(NC(=O)c2ccc([N+](=O)[O-])cc2)cc1 | / | 0.0* | -2
Oc1ccc(C=Nc2ccc(N3CCOCC3)cc2)c(O)c1 | 99* | 153 | 8
COc1cc(/C=N/NC(=O)CSc2ccccn2)ccc1O | 98* | 370 | 3
CCc1ccc(NC(=O)CSc2nc(=O)n(CCCN3CCOCC3)c3c2CCC3)cc1 | 98* | 339 | 0
C=CCOc1cccc(C(=O)N2CCCC(Nc3ccc4c(c3)OCCO4)C2)c1 (stereo not given) | 91* | 488 | -1
CCOC(=O)c1c(C)[nH]c(C(=O)OCC(=O)Nc2ccccc2)c1C | 1 | 405 | 1
CCN(CC(=O)Nc1cccc(OC)c1)c1ncnc2sc(C)c(C)c12 | 87* | 449 | -2
CCOC(=O)c1ccc(NCCc2ccc(OC)c(OC)c2)c(N)c1 | 31 | 208 | -2
Cc1ccc(NC(=O)COC(=O)c2c(-c3ccccc3)noc2C)c(C)c1 | / | 529 | -1
Cc1ccc(N2CC(C(=O)N3CCN(c4ccccn4)CC3)CC2=O)cc1 (stereo not given) | / | / | 4
Cc1nn(-c2ccccc2)c(C)c1-c1nnc(-c2c(C)nn(-c3ccccc3)c2C)o1 | -12 | i | -8
COc1ccc(-c2nc(C#N)c(NCc3ccc(C)cc3)o2)cc1OC | -5 | 272 | -1
Cc1c(C(=O)NCCSCc2ccc(Cl)cc2Cl)cccc1[N+](=O)[O-] | -7 | 252 | -2
Nc1ncc2c(n1)-c1ccccc1CC2 | -19 | 162 | -3
COc1ccc2cc(C(=O)N/N=C/c3sc4ccccc4c3O)ccc2c1 | 7 | 270 | -8
O=S(=O)(c1cccs1)N1CCN(c2ccc(O)cc2)CC1 | / | 452 | -3
O=c1c2c3c(sc2nc(NCCO)n1CCc1ccccc1)CCCCC3 | 18 | 194 | 6
CC(=O)Nc1ccc(OC(=O)c2ccc(Br)c([N+](=O)[O-])c2)cc1 | 4 | 188 | -1
CCCCn1c(N)c(N(CCOC)C(=O)CSCc2ccccc2C)c(=O)[nH]c1=O | / | 473 | 2
COc1ccc2oc3cc(C)[n+]([O-])c(-c4ccc(C)cc4)c3c2c1 | 93* | 442 | -1
CCCc1cc(=O)[nH]c2nnc(SCC(=O)Nc3cc(C)on3)n12 | / | 256 | 0
Cc1cc2c(cc1S(=O)(=O)N1CCN(c3cccc(C)c3C)CC1)OCCN2C | -5 | 570 | 0
CCN(CC)CCn1c2c(c(SCC(=O)Nc3cc(C)ccc3C)nc1=O)CCC2 | -10 | 283 | -4
SMILES | ALR inh | T cell HTS | N-glyco inh
CC(c1ccco1)N(C(=O)c1cccc(S(=O)(=O)N(C)C)c1)c1ccccn1 (stereo not given) | -1 | 179 | -1
CN1CCCC(C)(C(=O)Nc2ccc(-n3cccc3)cc2)C1 (stereo not given) | / | / | 1
COc1ccc2c(c1)[C@H]1[C@H](CO2)[C@H](c2ccccc2)[C@]2(C)C(=O)Nc3ccc(C)cc3C(=O)N12 | 2 | 380 | 58*
c1nc(SSc2ncnc3nc[nH]c23)c2[nH]cnc2n1 | / | / | 106*
COc1cc(C)ccc1OCc1cc(C(=O)N2CCC(c3ccc(F)cc3)C2)no1 (stereo not given) | 0 | 349 | -3
NC(=O)c1ccc2c(=O)n3c(-c4cc(Cl)c(N)c(Cl)c4)csc3nc2c1 | -6 | i | 29*
COCCNC(=O)C(OC(=O)c1ccco1)c1ccccc1F (stereo not given) | -17 | 332 | 0
Cc1cc(S(=O)(=O)NCCc2ccncc2)cc(C)c1F | -4 | 361 | 1
Cc1ccc(-c2csc(NC(=O)CN3C(=O)CCC3=O)n2)cc1 | -5 | 0 | 1
COc1ccc(OC)c(NC(=O)c2c3c(nc4ccccc24)CCC3)c1 | -21 | 115 | -1
CSCCC(NC(=O)c1ccccc1Br)C(=O)N1CCN(C(C)=O)CC1 (stereo not given) | -2 | 335 | 2
O=C(O)c1ccc(N2C(=O)C3ON(c4ccccc4)C(c4ccccc4F)C3C2=O)cc1 (stereo not given) | 7 | 172 | 3
Cc1ccc2c(c1)c(C)c(C)n2CC(O)CN1CCCCC1C (stereo not given) | 95* | 386 | 1
COc1ccc(-c2nc(CS(=O)(=O)CC(=O)NCc3cccc(OC)c3OC)c(C)o2)cc1 | 0 | 274 | -1
O=C(CSC1=NS(=O)(=O)c2ccccc2N1)Nc1ccc(F)cc1 | 97* | 317 | -1
O=C(COC(=O)/C=C/c1cccc([N+](=O)[O-])c1)NCC1CCCO1 (stereo not given) | 12 | 383 | 1
Cn1nc(N)c2ncc(-c3ccc(Cl)cc3)nc21 | / | / | 0
COc1ccc(N2C(=O)CC(Sc3nc(C)c4c(n3)CCCC4)C2=O)cc1 (stereo not given) | -5 | 182 | 24
CC1CCCC(=NNC(=O)C2COc3ccccc3O2)C1 (stereo not given) | 27 | 220 | 0
CC1(C)CC(=O)C(C(C2=C(O)CC(C)(C)CC2=O)c2ccc(O)c([N+](=O)[O-])c2)=C(O)C1 | 97* | 181 | 1
CCCOc1ccc(/C=C/C(=O)N2CCN(C(=O)c3ccco3)CC2)cc1OC | / | / | -4
COc1ccc2nc(NC(=O)CSc3nccc(C)n3)sc2c1 | -5 | 126 | -3
C[C@@H]1CN(S(=O)C(C)(C)C)[C@@H](CCO)/C1=C\CCO (stereo not given in full) | / | / | 2
OCCN1CCN(CC/C=C2/c3ccccc3Sc3ccc(Cl)cc32)CC1 | -5 | 526 | -2
O=[N+]([O-])c1ccc(CSc2nc3ccccc3[nH]2)cc1 | / | 308 | -3
SMILES | ALR inh | T cell HTS | N-glyco inh
Cn1c(O)c(/C=N/Nc2ccccc2)c(=O)n(C)c1=O | 100* | 475 | 4
COc1cccc(Nc2ccc(C(=O)O)cc2N)c1 | 99* | 443 | 5
CCN(CC)c1ccc(CNc2ccc(Br)cn2)cc1 | / | 176 | 0
CN(C)c1ccc(NC(=O)CSCc2nc3c(nnn3Cc3ccc(F)cc3)c(=O)[nH]2)cc1 | / | 157 | 0
CCN(CC(=O)Nc1c(F)cccc1F)C(=O)Cc1n[nH]c(=O)c2ccccc12 | -2 | 195 | 1
O=C(COC(=O)c1ccc(Cl)nc1)NCCc1ccc(F)cc1 | -18 | 173 | 1
CCOc1ccc(S(=O)(=O)N2CCC(C(=O)OC(C)C(=O)NC3CCCCC3C)CC2)cc1 (stereo not given) | 0 | 0.0* | 3
O=C(N/N=C/c1ccccn1)c1cc(-c2ccncc2)nc2ccccc12 | 0 | 286 | 41*
Cc1ccc(N2CCN(C(=O)N3CCCC3)CC2)cc1C | 96* | 353 | -1
Cc1cccn2c(=O)c(C=O)c(Cl)nc12 | 98* | i | -5
